Experimental data collected from several papers.
Each line is one published result; the experiments were not run side by side.
Medium: Caco-2

With `COCC(=O)N1CCC[C@H](C(=O)NCc2nc(-c3ccccc3)cs2)C1` the Papp A→B was 52 ×10⁻⁶ cm/s (pH 7.4).
For `O=c1cc(-c2ccc(O)cc2)oc2c([C@@H]3O[C@H](CO)[C@@H](O)[C@H](O)[C@H]3O)c(O)cc(O)c12`, the Papp A→B was 0.316 ×10⁻⁶ cm/s (100 µg/mL).
`CN/C(=N/CCSCc1nc[nH]c1C)NC#N` has a Papp A→B of 0.55 ×10⁻⁶ cm/s (5 µM; 2 h).
The Papp A→B of `COc1ccc(-c2cc(=O)c3c(O)cc(O[C@@H]4O[C@H](CO[C@@H]5O[C@@H](C)[C@H](O)[C@@H](O)[C@H]5O)[C@@H](O)[C@H](O)[C@H]4O)cc3o2)cc1O` is reported as 45.2 ×10⁻⁶ cm/s (100 µg/mL; 2 h).
`Cc1c[nH]c2ncnc(N3C=C(C(=O)N4CCC[C@@H](N)C4)SCC3)c12` gave a Papp A→B of under 0.3 ×10⁻⁶ cm/s (10 µM; pH 6.5).
With `O=c1cc(-c2ccc(O)c(O)c2)oc2cc(O)cc(O)c12` the Papp A→B was 7.1 ×10⁻⁶ cm/s (100 µg/mL; 2 h).
The Papp A→B of `O=c1c(O[C@@H]2O[C@H](CO)[C@H](O)[C@H](O)[C@H]2O)c(-c2ccc(O)c(O)c2)oc2cc(O)cc(O)c12` is reported as 0.349 ×10⁻⁶ cm/s (200 µg/mL).
With `O=c1c(-c2ccc(O)cc2)coc2cc(O)ccc12` the Papp A→B was 27.4 ×10⁻⁶ cm/s (100 µg/mL; 2 h).
With `Cc1ccc(N(c2ccc(NC(=O)CN(C)c3ccccc3N3CCCC3=O)cc2)C(C)C)cc1` the Papp A→B was 1.09 ×10⁻⁶ cm/s.
For `COCC(=O)N1CCC[C@H](C(=O)NCc2nc(-c3ccc(C#N)cc3)cs2)C1`, the Papp A→B was 24 ×10⁻⁶ cm/s (pH 7.4).
`CCCCCOC(=O)Nc1nc(=O)n([C@@H]2O[C@H](C)[C@@H](O)[C@H]2O)cc1F` gave a Papp A→B of 3.24 ×10⁻⁶ cm/s (4 h).
`O=C(O)[C@H]1O[C@@H](Oc2cc3oc(-c4ccccc4)cc(=O)c3c(O)c2O)[C@H](O)[C@@H](O)[C@@H]1O` gave a Papp A→B of 10.8 ×10⁻⁶ cm/s (100 µg/mL; 2 h).
With `Nc1nc2c(ncn2COCCO)c(=O)[nH]1` the Papp A→B was 0.18 ×10⁻⁶ cm/s (5 µM; 2 h).
For `COc1ccc(-c2coc3cc(O)cc(O)c3c2=O)cc1`, the Papp A→B was 20.4 ×10⁻⁶ cm/s (100 µg/mL; 2 h).
`CNS(=O)(=O)Cc1ccc2[nH]cc(CCN(C)C)c2c1` has a Papp A→B of 0.36 ×10⁻⁶ cm/s (5 µM; 2 h).
For `O=c1cc(-c2ccccc2)oc2cc(O)c(O)c(O)c12`, the Papp A→B was 9.23 ×10⁻⁶ cm/s (100 µg/mL; 2 h).
The Papp A→B of `N#C[C@@]1(c2ccc3c(N)ncnn23)O[C@H](CO)[C@@H](O)[C@H]1O` is reported as 3.8 ×10⁻⁶ cm/s (10 µM; 2 h).
With `CC(C)NCC(O)COc1cccc2ccccc12` (stereo not shown) the Papp A→B was 29.7 ×10⁻⁶ cm/s (10 µM; 2 h).
For `Cc1ncc(Cl)cc1NCc1ccc(C(=O)N[C@@H](CC2CCCC2)C(=O)NC2CC2)s1`, the Papp A→B was 0.22 ×10⁻⁶ cm/s (5 µM; 2 h; pH 7.4).
The Papp A→B of `C=CC(=O)NC1CCN(c2ncc3ncnc(Nc4ccc(Oc5ccc6c(c5)ncn6C)c(C)c4)c3n2)CC1` is reported as about 6.8 ×10⁻⁶ cm/s.
`O=C(NCc1nc(-c2ccc(C(F)(F)F)cc2)cs1)[C@H]1CCCN(C(=O)CO[C@H]2CCCNC2)C1` has a Papp A→B of 0.15 ×10⁻⁶ cm/s (pH 7.4).
`COC(=O)[C@H]1[C@H]2C[C@@H]3c4[nH]c5cc(OC)ccc5c4CCN3C[C@H]2C[C@@H](OC(=O)c2cc(OC)c(OC)c(OC)c2)[C@@H]1OC` has a Papp A→B of 0.97 ×10⁻⁶ cm/s (5 µM; 2 h).
`N#Cc1ccc(C[C@H](Nc2nnc(-c3ccc(F)cc3)o2)C(=O)N2CCc3ccccc32)cc1` gave a Papp A→B of 62.9 ×10⁻⁶ cm/s (100 µM; 2 h).
`N=C(N)NCCCNC(=O)[C@@H]1CCCCN1C(=O)[C@@H](CC1CCCCC1)NCC(=O)O` has a Papp A→B of 0.05 ×10⁻⁶ cm/s (5 µM; 2 h).
With `CC(C)C(=O)OCc1cc2[nH]c(=S)n(Cc3cccnc3)c(=O)c2cc1Cl` the Papp A→B was 1.4 ×10⁻⁶ cm/s (10 µM; 90 min; pH 7.4).
For `CCOCC(=O)N1CCC[C@H](C(=O)NCc2nc(-c3ccc(C)nc3)cs2)C1`, the Papp A→B was 15 ×10⁻⁶ cm/s (pH 7.4).
With `CCOC(=O)[C@H](CCc1ccccc1)N[C@@H](C)C(=O)N1CCC[C@H]1C(=O)O` the Papp A→B was 0.13 ×10⁻⁶ cm/s (5 µM; 2 h).
The Papp A→B of `O=C(NCc1nc(-c2ccc(C(F)(F)F)cc2)cs1)[C@H]1CCCN(C(=O)COCCN2CCCCC2)C1` is reported as 3.9 ×10⁻⁶ cm/s (pH 7.4).
`C[C@@H]1O[C@@H](OC[C@H]2O[C@@H](Oc3c(-c4ccc(O)c(O)c4)oc4cc(O)cc(O)c4c3=O)[C@H](O)[C@@H](O)[C@@H]2O)[C@H](O)[C@H](O)[C@H]1O` gave a Papp A→B of 0.293 ×10⁻⁶ cm/s (200 µg/mL).
For `CCONC(=O)N1CCC[C@H](C(=O)NCc2nc(-c3ccc(C#N)cc3)cs2)C1`, the Papp A→B was 6.5 ×10⁻⁶ cm/s (pH 7.4).
For `COc1ccc(CCC(=O)c2c(O)cc(O[C@@H]3O[C@H](CO)[C@@H](O)[C@H](O)[C@H]3O[C@@H]3O[C@@H](C)[C@H](O)[C@@H](O)[C@H]3O)cc2O)cc1O`, the Papp A→B was 17 ×10⁻⁶ cm/s (100 µg/mL; 2 h).
With `O=c1c2cc(Cl)ccc2[nH]c(=S)n1Cc1cccnc1` the Papp A→B was 17.7 ×10⁻⁶ cm/s (10 µM; 90 min; pH 7.4).
`N#Cc1ccc(C[C@H](Nc2ncc(-c3ccc(F)cc3)o2)C(=O)N2CCc3ccccc32)cc1` gave a Papp A→B of 10.6 ×10⁻⁶ cm/s (100 µM; 2 h).
With `O=c1c2cc(Cl)ncc2[nH]c(=S)n1Cc1cccnc1` the Papp A→B was 34.6 ×10⁻⁶ cm/s (10 µM; 90 min; pH 7.4).
`N#Cc1ccc(C[C@H](NC(=O)Nc2ccc(F)cc2)C(=O)N2CCc3ccccc32)cc1` has a Papp A→B of 49.3 ×10⁻⁶ cm/s (100 µM; 2 h).
For `CC(=O)OCc1cc2[nH]c(=S)n(Cc3cccnc3)c(=O)c2cc1Cl`, the Papp A→B was 0.6 ×10⁻⁶ cm/s (10 µM; 90 min; pH 7.4).
The Papp A→B of `Oc1cc(O)c2c(c1)O[C@H](c1ccc(O)c(O)c1)[C@H](O)C2` is reported as 1.26 ×10⁻⁶ cm/s (100 µg/mL; 2 h).
